Data set [1] deals with Rattus norvegicus. The data set is described as follows: Percentage of control was measured on rat liver cathepsin B by a single oral dose of 50 mg/kg. It is filed as functional. The gist of the method: (§1)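 Rats dosed once by gavage with compound suspended in CMC; livers taken 4-5 h postdose, frozen, homogenized and centrifuged; supernatant cathepsin B activity read with Z-Arg-Arg-NMec at pH 6.0, 37 °C, 30 min, quenched with chloroacetate/acetate pH 4.3; specific activity given as % of vehicle control, two dilutions in triplicate, 4-5 animals per group.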

Another data set concerns the target Cathepsin B (Bos taurus) (UniProt P07688). The experiment in a line: Rate of cathepsin B inactivation in vitro in bovine spleen. The data set is classed as tissue-based. Summed up: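 Purified bovine spleen cathepsin B; continuous fluorometric assay in 0.1 M potassium phosphate, 1.25 mM EDTA, 1 mM dithiothreitol, pH 6.0, 25 °C; second-order inactivation rate constant k/K (M-1 s-1) determined.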

In data set [2] the test system is Rattus norvegicus. The experiment in a line: Percentage of control was measured on rat liver cathepsin B by a single intraperitoneal dose.(dose =10 mg/kg). It is filed as functional. Summed up:
(§2)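 Female Lewis rats, single intraperitoneal dose as CMC suspension; livers removed 4-5 h postdose, frozen homogenate supernatant assayed fluorimetrically with Z-Arg-Arg-NMec in 0.1 M KH2PO4 pH 6.0, 1 mM EDTA, 1 mM DTT, 37 °C 30 min; protein-normalized activity as % of CMC control; two dilutions in triplicate per animal, 4-5 animals per group.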

For data set [3], the system named is Rattus norvegicus. The data set is described as follows: Percentage of control was measured on rat liver cathepsin B by a single oral dose.(dose =50 mg/kg). The data set is classed as functional. Summed up: as §1
Data set [4] can be described thus: Half-life measured in rat plasma.
A short description of data set [5]: Half-life measured in in vitro Cathepsin B assay in human plasma. It is filed as ADME, cell-free.
In data set [6] the test system is Rattus norvegicus. The experiment in a line: Percent inhibition was measured on rat spleen cathepsin B by a single subcutaneous dose of 20 mg/kg.
In data set [7] the test system is Rattus norvegicus. The experiment in a line: Percent inhibition was measured on rat liver cathepsin B by a single subcutaneous dose of 20 mg/kg.
In data set [8] the test system is Rattus norvegicus. The data set is described as follows: Percent inhibition was measured on rat pancreas cathepsin B by a single subcutaneous dose of 20 mg/kg.
Data set [9] has as its system Rattus norvegicus. The experiment in a line: ED50 value was determined for rat liver at 20h postdose by subcutaneous administration. It is filed as functional. The settings on record: sc. Summed up: (§3)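 Female Lewis rats (150-200 g, usually four per group), single subcutaneous dose suspended in CMC; heart, liver or skeletal muscle harvested 20 h postdose, frozen in liquid nitrogen, homogenized, clarified at 15000g. Cathepsin B measured as Z-Arg-Arg-NMec (20 μM solution) hydrolysis, pH 6.0, 37 °C 30 min, fluorescence ex 340/em 460; specific activity as % of vehicle control; ED50 from dose-response.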

The subject of data set [10] is Rattus norvegicus. The experiment in a line: Percent inhibition was measured on rat skeletal tissue cathepsin B by a single subcutaneous dose of 20 mg/kg.
In data set [11] the test system is Rattus norvegicus. The data set is described as follows: ED50 value was determined for rat heart at 20h postdose by subcutaneous administration. It is filed as functional. To be noted: sc. The gist of the method:
as §3

Data set [12] has as its system Rattus norvegicus. The data set is described as follows: Percent inhibition was measured on rat heart cathepsin B by a single subcutaneous dose of 20 mg/kg.
Data set [13] has as its system Rattus norvegicus. The data set is described as follows: ED50 value was determined for rat skeletal muscle at 20h postdose by subcutaneous administration. The settings on record: Muscle tissue, sc. The data set is classed as functional. Summed up: as §3
Data set [14] deals with Rattus norvegicus. The experiment in a line: Percentage of control was measured on rat liver cathepsin B by a single intraperitoneal dose of 10 mg/kg. It is filed as functional. The gist of the method:
as §2

The test system of data set [15] is Rattus norvegicus. The data set is described as follows: Percentage of control was measured on rat liver cathepsin B by a single intraperitoneal dose.(dose =100 mg/kg). The data set is classed as functional. The gist of the method:
as §2

The test system of data set [16] is Rattus norvegicus. The data set is described as follows: Percentage of control was measured on rat liver cathepsin B by a single oral dose.(dose =100 mg/kg). It is filed as functional. The gist of the method:
as §1

On to `COc1ccc(C[C@H](NC(=O)OCc2ccccc2)C(=O)N[C@@H](CCCCN)C(=O)COC(=O)c2c(C)cc(C)cc2C)cc1.O=C(O)C(F)(F)F`, for which, in the data set on Rattus norvegicus [1], the Control turned out to be 30%. In addition, the k/K at Cathepsin B (Bos taurus) turned out to be 170000 M⁻¹ s⁻¹.

As for `Cc1cc(C)c(C(=O)OCC(=O)[C@@H](C)NC(=O)[C@H](Cc2ccccc2)NC(=O)CCC(=O)O)c(C)c1`, the values for the Control in the data set on Rattus norvegicus [2] and in the data set with Rattus norvegicus [3] were 23% and 31%, respectively. At Cathepsin B (Bos taurus), this compound came in with a k/K of 1000 M⁻¹ s⁻¹.

In the data set with Rattus norvegicus [1], `Cc1cc(C)c(C(=O)OCC(=O)CNC(=O)[C@H](Cc2ccccc2)NC(=O)CCC(=O)O)c(C)c1` gave a Control of 49%. The k/K at Cathepsin B (Bos taurus) was found to be 700 M⁻¹ s⁻¹.

In the data set with Rattus norvegicus [1], `CC(NC(=O)[C@H](Cc1ccccc1)NC(=O)OCc1ccccc1)C(=O)CF` (some centres not stated) displayed a Control of 7%. The k/K at Cathepsin B (Bos taurus) stood at 21000 M⁻¹ s⁻¹.

What is called half-life is the time needed for the level to fall by half in the phase considered. Higher therefore signals slow decline. The term ED50 denotes the dose at which the effect has come halfway, by size or by number of responders. A high value points to weaker potency. Turning to `Cc1cc(C)c(C(=O)OCC(=O)[C@H](CCCCN)NC(=O)[C@H](Cc2ccccc2)NC(=O)OCc2ccccc2)c(C)c1.Cl`, the half-life is 1.6 h in data set [4] and over 33 h in data set [5]. In addition, the Inhibition % was 98% with Rattus norvegicus [6]; 96% in the data set with Rattus norvegicus [7]; 96% with Rattus norvegicus [8]; 72% with Rattus norvegicus [10]; 94% in the data set on Rattus norvegicus [12]. The Control in the data set on Rattus norvegicus [1] is on record as 11%; in the data set with Rattus norvegicus [14], 4%. Further, the ED50 with Rattus norvegicus [9] is 2.4 mg/kg; in the data set with Rattus norvegicus [11], about 0.1 mg/kg; with Rattus norvegicus [13] it was 1 mg/kg. On Cathepsin B (Bos taurus), this compound gave a k/K of 230000 M⁻¹ s⁻¹.

On to `Cc1c(C)c(C(=O)OCC(=O)[C@H](C)NC(=O)[C@H](Cc2ccccc2)NC(=O)OCc2ccccc2)c(C)c(C)c1C(=O)O`, for which the Control with Rattus norvegicus [1] came out at 79%; in the data set with Rattus norvegicus [14], 53%. The same compound had a k/K on Cathepsin B (Bos taurus) of 63000 M⁻¹ s⁻¹.

With `Cc1cc(C)c(C(=O)OCC(=O)[C@@H](C)NC(=O)[C@H](Cc2ccccc2)NC(=O)OCc2ccccc2)c(C)c1`, the Control with Rattus norvegicus [15] was 69%; in the data set on Rattus norvegicus [16], 78%. Moreover, the k/K at Cathepsin B (Bos taurus) was 14000 M⁻¹ s⁻¹.

In the data set with Rattus norvegicus [14], `CC(C)C[C@H](NC(=O)[C@H]1O[C@@H]1C(=O)O)C(=O)NCCCCN=C(N)N` [E-64] returned a Control of 24%.

Regarding `Cc1cc(C)c(C(=O)OCC(=O)[C@@H](C)NC(=O)[C@H](Cc2ccccc2)NC(=O)c2ccc(C(=O)NS(=O)(=O)c3ccccc3)cc2)c(C)c1`, the Control was found to be 68% in the data set on Rattus norvegicus [2] and 62% with Rattus norvegicus [3]. The same compound returned a k/K at Cathepsin B (Bos taurus) of 2500 M⁻¹ s⁻¹.

On to `COC(=O)CCC(=O)N[C@@H](Cc1ccccc1)C(=O)N[C@H](C)C(=O)COC(=O)c1c(C)cc(C)cc1C`, for which the Control stood at 38% in the data set on Rattus norvegicus [2] and 50% in the data set on Rattus norvegicus [3]. In addition, on Cathepsin B (Bos taurus), the k/K came out at 4000 M⁻¹ s⁻¹.

For `Cc1cc(C)c(C(=O)OCC(=O)CNC(=O)[C@H](Cc2ccccc2)NC(=O)OCc2ccccc2)c(C)c1`, in the data set with Rattus norvegicus [3], the Control is recorded as 29%. At Cathepsin B (Bos taurus), this compound showed a k/K of 9900 M⁻¹ s⁻¹.

Values taken from ChEMBL document CHEMBL1127827, “In vivo inhibition of cathepsin B by peptidyl (acyloxy)methyl ketones” (J Med Chem, 1994).
